Experimental findings from ChEMBL document CHEMBL4017453, “Design, synthesis and optimization of bis-amide derivatives as CSF1R inhibitors” (Bioorg Med Chem Lett, 2017) are described below.

Values after ≈ are worked out from the molar mass of the structure shown. Active and inactive are the calls of the source. The rule behind the calls is not given here.

Data set [1] deals with Mast/stem cell growth factor receptor Kit (Homo sapiens, UniProt P10721). Kind of data set: Inhibition of human c-Kit using poly[Glu:Tyr] (4:1) as substrate measured after 2 hrs in presence of [33gammaP]ATP by […] ion exchange chromatographic method. The essentials: (§1)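 Radiometric kinase assay: enzyme incubated with [γ-33P]-ATP and peptide substrate; IC50 curves fitted per compound. Selectivity expressed as c-Kit IC50 over CSF1R IC50.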
Chain of Mast/stem cell growth factor receptor Kit (P10721 whole entry): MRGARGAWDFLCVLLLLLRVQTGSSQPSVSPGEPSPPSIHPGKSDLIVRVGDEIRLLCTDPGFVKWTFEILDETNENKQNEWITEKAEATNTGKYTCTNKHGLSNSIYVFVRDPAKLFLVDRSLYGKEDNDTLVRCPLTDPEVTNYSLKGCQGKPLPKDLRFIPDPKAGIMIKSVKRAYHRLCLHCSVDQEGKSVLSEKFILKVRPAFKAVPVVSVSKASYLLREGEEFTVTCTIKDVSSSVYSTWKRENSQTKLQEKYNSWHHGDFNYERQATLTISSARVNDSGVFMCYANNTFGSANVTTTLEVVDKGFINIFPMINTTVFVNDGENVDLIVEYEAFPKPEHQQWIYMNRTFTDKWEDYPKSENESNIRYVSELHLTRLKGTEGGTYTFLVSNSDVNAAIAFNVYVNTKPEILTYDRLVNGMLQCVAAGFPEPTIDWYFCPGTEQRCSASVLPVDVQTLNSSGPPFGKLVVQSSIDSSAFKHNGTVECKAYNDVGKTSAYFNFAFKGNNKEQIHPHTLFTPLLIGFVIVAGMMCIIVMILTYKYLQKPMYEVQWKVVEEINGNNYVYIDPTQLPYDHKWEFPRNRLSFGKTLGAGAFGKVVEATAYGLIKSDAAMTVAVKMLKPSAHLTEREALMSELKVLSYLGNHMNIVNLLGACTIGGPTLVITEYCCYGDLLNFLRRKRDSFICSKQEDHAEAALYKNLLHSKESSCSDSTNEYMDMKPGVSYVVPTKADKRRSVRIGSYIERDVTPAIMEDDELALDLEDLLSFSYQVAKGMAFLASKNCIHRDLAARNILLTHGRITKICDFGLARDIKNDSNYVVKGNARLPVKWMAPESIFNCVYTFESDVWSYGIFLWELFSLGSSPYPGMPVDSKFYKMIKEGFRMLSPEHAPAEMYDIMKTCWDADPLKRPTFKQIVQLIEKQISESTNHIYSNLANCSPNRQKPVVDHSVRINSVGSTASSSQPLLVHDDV

Data set [2] is described as follows: Growth inhibition of mouse BMMC at 1 uM after 72 hrs by CellTiter-Glo luminescent assay relative to control. Format: functional. The note with it: read-out: GI. The essentials: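 Cell viability in primary mouse bone marrow-derived macrophages, which depend on CSF1 for survival; inhibition measured at 1 single concentration.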
(In general: Cellular ATP, detected with luciferase, serves as a proxy for viable cell number.)

The test system of another data set is RAW264.7. The experiment in a line: Growth inhibition of mouse RAW264.7 cells at 1 uM after 72 hrs by CellTiter-Glo luminescent assay relative to control. Type of data set: functional.
Data set [3] can be described thus: Kinetic solubility of the compound in PBS buffer at pH 7.4 at […] after 1 hr by nephelometry. Type of data set: physicochemical. The following applies: read-out: Kinetic_solubility. The essentials:
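Kinetic solubility determined in isotonic phosphate buffer.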

Data set [4] in a line: Stability in human liver microsomes assessed as compound remaining at 1 uM after 30 mins in presence of NADPH by LC/MS/MS analysis. The note with it: read-out: Stability. Type of data set: ADME, microsome. In outline: (§2)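 Metabolic stability in human or mouse liver microsomes supplemented with NADPH; reported as percent of parent remaining relative to time-zero control.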
A general note: Microsomes from liver hold many membrane-bound enzymes, among them those of drug oxidation.

Data set [5] is described as follows: Stability in mouse liver microsomes assessed as compound remaining at 1 uM after 30 mins in presence of NADPH by LC/MS/MS analysis. Format: ADME, microsome. The note with it: read-out: Stability. In outline: as §2
Data set [6] is described as follows: Stability in human plasma assessed as compound remaining at 1 uM after 4 hrs by LC/MS/MS analysis. The note with it: read-out: Stability. Format: ADME, cell-free. In outline: (§3)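 Test article incubated 4 h in human or mouse plasma to probe amidase hydrolysis; percent parent remaining versus time-zero control.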
The nature of data set [7]: Stability in mouse plasma assessed as compound remaining at 1 uM after 4 hrs by LC/MS/MS analysis. Type of data set: ADME, cell-free. The following applies: read-out: Stability. The essentials: as §3
The nature of data set [8]: Cmax in CD-1 mouse plasma at 2 mg/kg, iv. Type of data set: ADME, organism-based. Set-up: dose 2 mg/kg, route intravenous. In outline:
(§4)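 Mice given a single IV dose (2 mg/kg) or oral dose (10 mg/kg); plasma levels followed over time. AUClast taken from time 0 to last quantifiable concentration; Cmax and Tmax read from observed profile; CL is systemic clearance and Vss volume at steady state, both from IV; oral bioavailability derived from PO versus IV exposure.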

A short description of data set [9]: AUC (0 to last) in CD-1 mouse at 2 mg/kg, iv. Type of data set: ADME, organism-based. Also noted: dose 2 mg/kg, time 0 - last, route intravenous. The note with it: in vivo. The essentials: as §4
The nature of data set [10]: Terminal half life in CD-1 mouse at 2 mg/kg, iv. Format: ADME, organism-based. The following applies: in vivo, read-out: beta t1/2 (converted). The essentials:
as §4

Data set [11] is described as follows: Systemic clearance in CD-1 mouse at 2 mg/kg, iv. Type of data set: ADME, organism-based. The note with it: in vivo. In outline:
as §4

The nature of data set [12]: Volume of distribution at steady state in CD-1 mouse at 2 mg/kg, iv. The following applies: in vivo, read-out: Vdss. Format: ADME, organism-based. The essentials:
as §4

Data set [13] can be described thus: Cmax in CD-1 mouse plasma at 10 mg/kg, po. Format: ADME, organism-based. Set-up: dose 10 mg/kg, route oral. The essentials:
as §4

Data set [14] in a line: AUC (0 to last) in CD-1 mouse at 10 mg/kg, po. Type of data set: ADME, organism-based. Also noted: dose 10 mg/kg, route oral, time 0 - last. The note with it: in vivo. In outline:
as §4

Data set [15] can be described thus: Terminal half life in CD-1 mouse at 10 mg/kg, po. The note with it: in vivo, read-out: beta t1/2 (converted). Type of data set: ADME, organism-based. In outline: as §4
Data set [16] in a line: Tmax in CD-1 mouse at 10 mg/kg, po. The following applies: in vivo. Format: ADME, organism-based. In outline: as §4
A short description of data set [17]: Oral bioavailability in CD-1 mouse at 10 mg/kg. Format: ADME, organism-based. The following applies: in vivo. The essentials: as §4
The subject of data set [18] is Liver. The experiment in a line: Drug metabolism in mouse liver microsomes assessed as demethylation by measuring N-(4-methyl-3-(3-(1-methyl-1H-pyrazol-4-yl)benzamido)phenyl)-4-(piperazin-1-ylmethyl)-3-(trifluoromethyl)benzamide level at 10 uM measured after 1 hr in presence of NADPH. Type of data set: ADME, microsome.
Data set [19] in a line: Clearance in iv dosed mouse. Format: ADME, organism-based. The note with it: in vivo. The essentials: as §4
Data set [20] has as its system Liver. The experiment in a line: Drug level in mouse liver microsomes treated with N-(4-methyl-3-(3-(1-methyl-1H-pyrazol-4-yl)benzamido)phenyl)-4-((4-methylpiperazin-1-yl)methyl)-3-(trifluoromethyl)benzamide at 10 uM measured after 1 hr in presence of NADPH. Format: ADME, microsome.
Data set [21] has as its target Macrophage colony-stimulating factor 1 receptor (Homo sapiens, UniProt P07333). Kind of data set: Inhibition of human CSF1R using poly[Glu:Tyr] (4:1) as substrate incubated for 2 hrs in presence of [33gammaP]ATP by P81 ion exchange chromatographic method.
The species named for a further data set is Homo sapiens. The experiment in a line: Selectivity ratio of IC50 for human c-Kit to IC50 for human CSF1R. In outline: as §1
The nature of data set [22]: Apparent permeability from apical to basolateral side in human Caco2 cells at 10 uM incubated for 60 mins by LC-MS/MS analysis. Format: ADME, cell-based, Caco-2. The essentials: (§5)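 Caco2 monolayer permeability measured in apical-to-basolateral and basolateral-to-apical directions; mean Papp with SD reported, efflux ratio calculated from the two directions.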
On the technique in general: Caco-2 monolayers are a common model of the intestinal barrier.

Data set [23] can be described thus: Apparent permeability from basolateral to apical side in human Caco2 cells at 10 uM incubated for 60 mins by LC-MS/MS analysis. Format: ADME, cell-based, Caco-2. In outline:
as §5

The term IC50 denotes the midpoint of a concentration-inhibition curve. As a reminder, the Cmax is the maximum level reached in the sampled fluid or tissue. As a reminder, the AUC(0-t) is exposure summed from dosing to a finite time, without extrapolation to infinity. A higher AUC(0-t) goes with more exposure. For orientation: clearance means the rate of elimination divided by the concentration. Read a low clearance as a low capacity for elimination. The term Tmax denotes the time at which the peak concentration occurs. For orientation: bioavailability means the share of a dose that reaches the circulation, judged against a reference dose that is usually intravenous. The Papp is a coefficient for how fast a substance crosses the barrier. The term Papp A→B denotes the apparent permeability from the apical to the basolateral side of a cell layer. For orientation: Papp B→A means the apparent permeability from the basolateral to the apical side of a cell layer.

Chain of Macrophage colony-stimulating factor 1 receptor (P07333 whole entry): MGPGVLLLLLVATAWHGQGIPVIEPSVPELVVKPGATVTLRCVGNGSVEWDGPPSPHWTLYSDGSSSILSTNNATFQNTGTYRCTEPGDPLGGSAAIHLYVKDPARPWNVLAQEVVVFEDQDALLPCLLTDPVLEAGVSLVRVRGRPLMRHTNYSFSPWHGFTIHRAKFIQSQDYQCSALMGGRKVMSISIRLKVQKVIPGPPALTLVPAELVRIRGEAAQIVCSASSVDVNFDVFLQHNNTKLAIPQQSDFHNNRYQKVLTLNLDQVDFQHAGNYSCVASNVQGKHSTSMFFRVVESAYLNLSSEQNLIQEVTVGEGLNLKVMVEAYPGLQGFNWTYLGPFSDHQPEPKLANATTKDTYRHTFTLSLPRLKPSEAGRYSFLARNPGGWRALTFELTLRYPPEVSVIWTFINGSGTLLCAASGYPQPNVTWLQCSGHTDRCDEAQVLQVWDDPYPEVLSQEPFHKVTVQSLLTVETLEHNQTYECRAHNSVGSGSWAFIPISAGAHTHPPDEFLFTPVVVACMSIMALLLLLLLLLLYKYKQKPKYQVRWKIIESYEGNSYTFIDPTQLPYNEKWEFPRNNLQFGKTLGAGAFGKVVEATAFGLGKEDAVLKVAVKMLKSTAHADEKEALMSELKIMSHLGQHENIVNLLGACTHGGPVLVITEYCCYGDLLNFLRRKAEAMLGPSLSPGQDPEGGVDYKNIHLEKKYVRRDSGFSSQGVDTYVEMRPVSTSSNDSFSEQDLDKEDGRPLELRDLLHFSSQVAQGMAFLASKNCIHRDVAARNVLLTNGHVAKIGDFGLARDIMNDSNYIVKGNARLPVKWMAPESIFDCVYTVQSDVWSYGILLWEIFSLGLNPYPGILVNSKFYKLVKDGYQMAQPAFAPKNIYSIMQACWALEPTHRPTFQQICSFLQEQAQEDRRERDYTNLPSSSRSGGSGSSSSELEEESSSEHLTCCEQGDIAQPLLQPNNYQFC

As for `Cc1ccc(CNc2ccc(CN3CCN(C)CC3)c(C(F)(F)F)c2)cc1NC(=O)c1cccc(-c2cccs2)c1`, the IC50 in [1] worked out at 270 nM.

Turning to `Cc1ccc(NC(=O)c2ccc(CN3CCN(C)CC3)c(C(F)(F)F)c2)cc1NC(=O)c1cccc(-c2ccncc2)c1`, in data set [2], the inhibition of growth at 1 µM is 72%. Moreover, the IC50 in [1] is 390 nM. The “growth inhibition (GI)” value in the data set with RAW264.7 is “inactive”.

Consider `Cc1ccc(NC(=O)c2ccc(CN3CCN(C)CC3)c(C(F)(F)F)c2)cc1NC(=O)c1cccc(-c2cncnc2)c1`, for which the inhibition of growth at 1 µM in data set [2] was 76%. Besides, the IC50 in data set [1] was determined as 5970 nM. For the same molecule, the “growth inhibition (GI)” value in the data set on RAW264.7 was “inactive”.

Consider `Cc1ccc(NC(=O)c2ccc(CN3CCN(C)CC3)c(C(F)(F)F)c2)cc1NC(=O)c1cccc(-c2cnn(C)c2)c1`, for which, in data set [2], the inhibition of growth at 1 µM came out at 81%. In addition, in data set [1], the IC50 was 740 nM. Further, in the data set on RAW264.7, the “growth inhibition (GI)” value is “inactive”. In data set [3], the solubility kinetic at 1 h turned out to be 4.7 µM (≈ 2.78 µg/mL). The remaining at 0.5 h, 1 µM in [4] was 46 to 47%; in [5], 7%. The remaining at 4 h, 1 µM in data set [6] worked out at 95%; in data set [7] it was 67%. Further, the Cmax in data set [8] stood at 850 nM; in [13], 160 nM. Further, the results for the AUC(0-t) in [9] and in data set [14] were 0.27 µM·h and 0.16 µM·h, respectively. Further, the half-life in data set [10] is 13.8 min; in data set [15], 79.2 min. Besides, the clearance in data set [11] and in data set [19] was 210 mL/min/kg throughout. Also, the Vd in data set [12] is 4.23 L/kg. Moreover, the time of peak concentration (Tmax) in data set [16] was 15 min. The bioavailability in data set [17] worked out at 11%. Further, the Drug metabolism entry with Liver [18] is “Metabolite_Detected”.

With `Cc1ccc(NC(=O)c2ccc(CN3CCNCC3)c(C(F)(F)F)c2)cc1NC(=O)c1cccc(-c2cnn(C)c2)c1`, the inhibition of growth at 1 µM in data set [2] was determined as 44%. For the same molecule, the IC50 in [1] is 3000 nM. Further, the remaining at 0.5 h, 1 µM in data set [4] came out at 85%; in data set [5] it was 72%. Besides, the Drug metabolism result in the data set on Liver [20] was “Metabolite_Detected”.

`Cc1ccc(NC(=O)c2ccc(CN3CCN(C)CC3)c(C(F)(F)F)c2)cc1NC(=O)c1cccc(-c2cn[nH]c2)c1`: the inhibition of growth at 1 µM in data set [2] is 80%. Further, the IC50 in data set [21] is below 0.5 nM; in data set [1] it was 20 nM. The “growth inhibition (GI)” value in the data set with RAW264.7 was “inactive”. Also, the Ratio IC50 in the data set filed under Homo sapiens was above 40.

With `Cc1ccc(C(=O)N(C)c2ccc(CN3CCN(C)CC3)c(C(F)(F)F)c2)cc1NC(=O)c1cccc(-c2cccs2)c1`, the IC50 in data set [1] is 5900 nM.

For `Cc1ccc(C(=O)Nc2ccc(CN3CCN(C)CC3)c(C(F)(F)F)c2)cc1N(C)C(=O)c1cccc(-c2cccs2)c1`, the IC50 in data set [1] is above 10000 nM.

Regarding `Cc1ccc(C(=O)Nc2ccc(CN3CCN(C)CC3)c(Cl)c2)cc1NC(=O)c1cccc(-c2cccs2)c1`, the inhibition of growth at 1 µM turned out to be 20% in data set [2] and 4% in the data set with RAW264.7 (RAW264.7, 72 h, read-out: GI). The 50% inhibitory concentration (IC50) in [1] is 2700 nM.

In the case of `Cc1ncc(NC(=O)c2cccc(C(F)(F)F)c2)cc1NC(=O)c1cncc(-c2cnn(C)c2)c1`, the inhibition of growth at 1 µM in data set [2] is 87%. Also, the IC50 in data set [1] worked out at 180 nM. Also, the “growth inhibition (GI)” value with RAW264.7 is “inactive”. For the same molecule, the remaining at 0.5 h, 1 µM in [4] worked out at 60%; in [5], 57%. The Papp worked out at 0.5 ×10⁻⁶ cm/s in data set [22] (caco-2, 1 h, 10 µM) and 36.3 ×10⁻⁶ cm/s in data set [23] (caco-2, 1 h, 10 µM).

For the molecule `Cc1ccc(NC(=O)c2cccc(C(F)(F)F)c2)cc1NC(=O)c1cncc(-c2cnn(C)c2)c1`, the inhibition of growth at 1 µM in data set [2] turned out to be 96%. Besides, the IC50 in data set [1] came to 60 nM. Further, the “growth inhibition (GI)” value in the data set on RAW264.7 was “inactive”. The remaining at 0.5 h, 1 µM in [4] is 37%; in [5], 63%. For the same molecule, the values for the Cmax in data set [8] and in [13] were 3550 nM and 4600 nM, respectively. Further, the AUC(0-t) was 2.24 µM·h in [9] and 6.94 µM·h in data set [14]. The half-life in data set [10] is 52.2 min; in data set [15], 108 min. In [11], this molecule gave a clearance of 31 mL/min/kg. Also, the Vd in data set [12] came out at 1.1 L/kg. For the same molecule, the Tmax in data set [16] came to 30 min. In data set [17], this molecule displayed a bioavailability of 64%. In data set [22] (Caco-2), the Papp A→B at 1 h, 10 µM was determined as 12.5 ×10⁻⁶ cm/s. For the same molecule, in data set [23] (Caco-2), the Papp B→A at 1 h, 10 µM worked out at 32.5 ×10⁻⁶ cm/s.
